The results in this text go back to ChEMBL document CHEMBL1132980, “1,2,4-Triazolo[4,3-a]quinoxalin-1-one: a versatile tool for the synthesis of potent and selective adenosine receptor antagonists” (J Med Chem, 2000).

For test [1], the system named is Adenosine receptor A2a (Bos taurus). The experiment in a line: Binding affinity towards adenosine A2A receptor of bovine striatal membrane in presence of [3H]-CGS- at a concentration of 20 uM.
The target of test [2] is T1, Adenosine receptor A1 (Bos taurus, UniProt P28190).
T1 sequence (P28190 whole entry): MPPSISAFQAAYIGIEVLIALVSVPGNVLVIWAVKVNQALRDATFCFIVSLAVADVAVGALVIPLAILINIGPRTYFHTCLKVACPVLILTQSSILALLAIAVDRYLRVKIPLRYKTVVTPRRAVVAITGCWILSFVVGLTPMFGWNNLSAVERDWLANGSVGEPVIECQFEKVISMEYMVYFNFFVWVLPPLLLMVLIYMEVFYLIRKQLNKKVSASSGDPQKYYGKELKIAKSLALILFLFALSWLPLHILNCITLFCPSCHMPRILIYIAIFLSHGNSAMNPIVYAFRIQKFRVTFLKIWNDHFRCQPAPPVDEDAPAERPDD
Put plainly: Binding affinity towards adenosine A1 receptor of bovine brain membrane in presence of [3H]CHA at a concentration of 20 uM. In short, it runs like this:
(§1)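 Compounds dissolved in DMSO (2% in buffer), with blank runs for solvent effect. Membrane protein measured after solubilization in 0.75 N NaOH against a BSA standard.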

In test [3] the target is T2, Adenosine receptor A3 (Homo sapiens, UniProt P0DMS8).
T2 sequence (P0DMS8 whole entry): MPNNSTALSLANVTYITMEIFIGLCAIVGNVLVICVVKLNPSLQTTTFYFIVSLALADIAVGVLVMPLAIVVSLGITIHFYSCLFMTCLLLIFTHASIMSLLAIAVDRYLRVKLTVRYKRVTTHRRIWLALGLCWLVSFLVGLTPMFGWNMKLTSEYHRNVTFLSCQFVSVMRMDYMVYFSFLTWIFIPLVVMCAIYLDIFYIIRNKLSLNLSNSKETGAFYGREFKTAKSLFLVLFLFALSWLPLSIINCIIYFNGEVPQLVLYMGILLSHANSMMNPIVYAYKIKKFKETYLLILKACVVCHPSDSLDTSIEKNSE
The experiment in a line: Binding affinity towards human adenosine A3 receptor expressed in HEK293 cells in presence of [125I]-AB-MECA at a concentration of 1 uM. It counts as cell-based.

Test [4] addresses T3, Adenosine receptor A3 (Homo sapiens) (UniProt P0DMS8).
T3 sequence (whole entry): T2 sequence (P0DMS8 whole entry)
Put plainly: Binding affinity towards human Adenosine A3 receptor expressed in HEK293 cells using [125I]AB-MECA at 1 uM. It counts as cell-based.

Test [5] addresses Adenosine receptor A2a (Bos taurus). The experiment in a line: Binding affinity towards Adenosine A2A receptor of bovine striatal membrane using [3H]-CGS- at 20 uM.
The target in test [6] is T4, Adenosine receptor A1 (Bos taurus) (UniProt P28190).
T4 sequence (whole entry): T1 sequence (P28190 whole entry)
Put plainly: Binding affinity towards Adenosine A1 receptor of bovine brain membrane using [3H]-CHA at 20 uM. In short, it runs like this:
as §1

Test [7] concerns Adenosine receptor A2a (Bos taurus). The experiment in a line: Binding affinity towards adenosine A2A receptor of bovine striatal membrane in presence of [3H]-CGS-.
The target of test [8] is T2, Adenosine receptor A3. The experiment in a line: Binding affinity towards human adenosine A3 receptor expressed in HEK293 cells using [125I]AB-MECA at 1 uM. It counts as cell-based.
Test [9] concerns the target T1, Adenosine receptor A1. The experiment in a line: Binding affinity towards adenosine A1 receptor of bovine brain membrane using [3H]-CHA at 20 uM.

As usually defined, the inhibition is the drop in the measured response relative to a control, in per cent. The Ki is a dissociation constant, usually derived from enzyme kinetics or from competition with a known ligand. In the case of `O=c1n(-c2ccccc2)nc2c(NCCc3ccccc3)nc3ccccc3n12`, the inhibition in [1] was determined as 59%. Also, the Ki is 4.8 nM in [2] and 201 nM in [3].

The compound `Nc1nc2c(NCc3ccccc3)cccc2n2c(=O)n(-c3ccccc3)nc12` displayed an inhibition in test [4] of 30%. For the same compound, the values for the Ki in test [5] and in test [2] were 6.5 nM and 730 nM, respectively.

Regarding `O=C(Nc1nc2ccccc2n2c(=O)n(-c3ccccc3)nc12)c1ccccc1`, the inhibition in [1] was 53%. Further, the values for the Ki in [2] and in test [3] were 89.6 nM and 1.47 nM, respectively.

On to `O=c1[nH]c2ccccc2n2c(=O)n(-c3ccc(Cl)cc3)nc12`, for which the Ki in test [2] stood at 1020 nM; in test [3], 114 nM.

Compound `Cc1ccc(N2CN3C(=N2)C(=O)Nc2ccccc23)cc1` registered an inhibition in test [6] of 48%. The Ki in test [3] turned out to be 197 nM.

Take `Cc1ccc(-n2nc3c(=O)n(C)c4ccccc4n3c2=O)cc1`: the results for the inhibition in [1] and in [6] were 0% and 22%, respectively. The Ki in test [3] was determined as 504 nM.

`COc1ccc(NC(=O)Nc2nc3ccccc3n3c(=O)n(-c4ccccc4)nc23)cc1`: the Ki in test [2] was found to be 2600 nM; in test [3] it was 960 nM.

As for `O=c1n(-c2ccccc2)nc2c(NC3CCCCC3)nc3ccccc3n12`, the results for the Ki in test [2] and in test [3] were 1.43 nM and 506 nM, respectively.

`Cn1c(=O)c2nn(-c3ccc(Cl)cc3)c(=O)n2c2ccccc21`: the inhibition in test [1] was determined as 8%; in [6], 29%. Besides, in test [3], the Ki came out at 137 nM.

With `CCCn1c(=O)c2nn(-c3ccccc3)c(=O)n2c2ccccc21`, the inhibition in test [1] came out at 44%. Moreover, the Ki was 406 nM in test [2] and 1250 nM in test [3].

In the case of `Cc1cccc(-n2nc3c(=O)[nH]c4ccccc4n3c2=O)c1`, the inhibition in test [1] was determined as 5%. Also, the Ki amounted to 436 nM in test [2] and 91 nM in [3].

As to `COc1ccc(-n2nc3c(=O)[nH]c4ccccc4n3c2=O)cc1`, the Ki in test [2] came to 934 nM; in [3], 16 nM.

Consider `O=c1n(-c2cccc(F)c2)nc2c(NC3CCCC3)nc3ccccc3n12`, for which the Ki in test [2] was 1.1 nM; in test [7], 148 nM; in test [3], 173 nM.

Take `Cc1cccc(-n2nc3c(NC4CCCCC4)nc4ccccc4n3c2=O)c1`: the inhibition in test [1] was found to be 41%. Further, the Ki in test [2] is 4.2 nM; in [3], 548 nM.

On to `Cc1cccc(-n2nc3c(NC4CCCC4)nc4ccccc4n3c2=O)c1`, for which, in [3], the Ki was 27.5 nM.

Regarding `O=c1[nH]c2ccccc2n2c(=O)n(-c3cccc(F)c3)nc12`, the inhibition in test [1] amounted to 20%. The Ki in test [2] came out at 200 nM; in test [3] it was 63 nM.

`Nc1nc2ccccc2n2c(=O)n(-c3cccc(F)c3)nc12`: the Ki was 28.5 nM in test [2] and 157 nM in [3].

`O=c1n(-c2cccc(F)c2)nc2c(NC3CCCCC3)nc3ccccc3n12`: the Ki turned out to be 66 nM in test [5], 4.9 nM in test [2] and 44.2 nM in [3].

Regarding `Nc1nc2ccccc2n2c(=O)n(-c3ccc(Cl)cc3)nc12`, the inhibition in test [1] turned out to be 37%. The Ki in test [2] was determined as 426 nM; in test [3], 329 nM.

For the compound `Nc1nc2ccccc2n2c(=O)n(-c3ccccc3)nc12`, the inhibition in test [4] came out at 36%.

Consider `O=c1n(-c2ccccc2)nc2c(NCCCc3ccccc3)nc3ccccc3n12`, for which the inhibition in [1] amounted to 61%. For the same compound, the Ki in test [2] is 17.9 nM; in test [3], 40.9 nM.

Take `O=c1n(-c2ccc(Cl)cc2)nc2c(NC3CCCCC3)nc3ccccc3n12`: the inhibition in test [1] turned out to be 0%. In addition, the Ki in test [2] is 80.1 nM; in test [3], 56.1 nM.

Compound `Nc1cccc2c1nc(N)c1nn(-c3ccccc3)c(=O)n12` displayed an inhibition in [4] of 54%.

Take `C#CCn1c(=O)c2nn(-c3ccccc3)c(=O)n2c2ccccc21`: the Ki in test [3] worked out at 479 nM.

As to `O=C(Nc1ccccc1)Nc1nc2ccccc2n2c(=O)n(-c3ccccc3)nc12`, the Ki in [3] was 276 nM.

As to `O=c1n(-c2ccccc2)nc2c(NCC(c3ccccc3)c3ccccc3)nc3ccccc3n12`, the results for the Ki in test [8] and in test [9] were 1020 nM and 54 nM, respectively.

Turning to `O=c1n(-c2ccccc2)nc2c(NCc3ccccc3)nc3ccccc3n12`, the inhibition in [1] was 59%. Further, the results for the Ki in test [2] and in test [3] were 55 nM and 1700 nM, respectively.

For the compound `O=C(Cc1ccccc1)Nc1nc2ccccc2n2c(=O)n(-c3ccccc3)nc12`, the inhibition in [1] was determined as 62%. For the same compound, the Ki worked out at 6.3 nM in test [2] and 3.75 nM in test [3].

For the compound `O=c1n(-c2ccccc2)nc2c(NC3CCCC3)nc3ccccc3n12`, the Ki amounted to 0.42 nM in test [2] and 55.4 nM in test [3].

In the case of `COc1ccc(-n2nc3c(N)nc4ccccc4n3c2=O)cc1`, the figures for the Ki in [2] and in [3] were 312 nM and 45.3 nM, respectively.

Regarding `O=c1[nH]c2ccccc2n2c(=O)n(-c3ccccc3)nc12`, the inhibition in test [1] is 64%. In addition, the Ki in [2] was 515 nM; in test [3] it was 80 nM.

As to `Cn1c(=O)c2nn(-c3ccccc3)c(=O)n2c2ccccc21`, the inhibition in test [1] is 53%. The Ki is 309 nM in test [2] and 36.6 nM in [3].

For the compound `Cc1ccc(-n2nc3c(N)nc4ccccc4n3c2=O)cc1`, the Ki in test [3] amounted to 48.3 nM.

For the compound `Cc1cccc(-n2nc3c(N)nc4ccccc4n3c2=O)c1`, the Ki in test [2] is 20 nM; in test [3] it was 28.5 nM.

Consider `CC(=O)Nc1nc2ccccc2n2c(=O)n(-c3ccccc3)nc12`, for which the Ki in test [2] turned out to be 4.3 nM; in test [3], 2 nM.

As to `Cc1ccc(-n2nc3c(=O)[nH]c4ccccc4n3c2=O)cc1`, in [1], the inhibition turned out to be 0%. The figures for the Ki in [2] and in [3] were 155 nM and 25 nM, respectively.

Turning to `CCC(=O)Nc1nc2ccccc2n2c(=O)n(-c3ccccc3)nc12`, the values for the Ki in test [2] and in test [3] were 9.3 nM and 15.8 nM, respectively.

Turning to `Cn1c(=O)c2[nH]c(C3CCCC3)nc2n(C)c1=O` [8-CYCLOPENTYLTHEOPHYLLINE], the figures for the inhibition constant Ki in test [8] and in test [9] were 1300 nM and 0.5 nM, respectively.
